Laboratory results published in ChEMBL document CHEMBL1127574, “Design and synthesis of ellipticinium salts and 1,2-dihydroellipticines with high selectivities against human CNS cancers in vitro” (1994).

Tests used:
Assay type in all cases: functional
RPMI-8226 = test: Tested in vitro for cytotoxicity in RPMI-8226 cell line of Leukemia; conditions: Homo sapiens, read-out: Log TGI (converted)
Procedure, shortened: (§1)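 Compounds dissolved in DMSO, then diluted 500-fold into aqueous medium. The resulting aqueous solutions or suspensions were added to the cultured human tumour cell lines, and the cells were exposed for 48 h. Growth was read colorimetrically in one of two ways: a metabolic assay in which viable cells reduce a tetrazolium salt to a formazan dye, or a protein stain for total cellular protein.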

HT-29 = test: Tested in vitro for cytotoxicity in HT-29 cell line of Colon Cancer; conditions: Homo sapiens, read-out: Log TGI (converted); procedure, shortened: as §1
SK-OV-3 = test: Tested in vitro for cytotoxicity in SK-OV-3 cell line of Ovarian Cancer; conditions: Homo sapiens, read-out: Log TGI (converted)
Procedure, shortened: (§2)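 Compounds dissolved in DMSO and diluted 500-fold into aqueous medium; aliquots of the resulting solutions or suspensions added to cultured human tumor cells for 48 h. Growth read colorimetrically, either by tetrazolium reduction to formazan by viable cells or by protein staining of total cellular protein.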

TK-10 = test: Tested in vitro for cytotoxicity in TK-10 cell line of Renal cancer; conditions: Homo sapiens, read-out: Log TGI (converted); procedure, shortened: as §2
EKVX = test: Tested in vitro for cytotoxicity in EKVX cell line of Non-Small Cell Lung Cancer; conditions: Homo sapiens, read-out: Log TGI (converted)
Procedure, shortened: (§3)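 Compound DMSO solutions diluted 500-fold into aqueous medium; the resulting solutions or suspensions were added to cultured human tumor cells for 48 h. Growth was read colorimetrically, either by tetrazolium reduction to formazan by viable cells or by a protein stain for total cellular protein.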

LOX IMVI = test: Tested in vitro for cytotoxicity in LOX IMVI cell line of Melanoma; conditions: Homo sapiens, read-out: Log TGI (converted); procedure, shortened: as §1
CAKI-1 [1] = test: Tested in vitro for cytotoxicity in CAKI-1 cell lines; conditions: Homo sapiens; procedure, shortened: as §1
HCC 2998 = test: Tested in vitro for cytotoxicity in HCC2998 cell line of Colon Cancer; conditions: Homo sapiens, read-out: Log TGI (converted); procedure, shortened: as §1
HL-60 = test: Tested in vitro for cytotoxicity in HL-60(TB) cell line of Leukemia; conditions: Homo sapiens, read-out: Log TGI (converted)
Procedure, shortened: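 Compounds were dissolved in DMSO and diluted 500-fold in aqueous medium. Aliquots of the resulting solution or suspension were added to the cultured cells for 48 h. Growth was read colorimetrically, either by tetrazolium reduction to formazan in viable cells or by a total-protein stain.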

XF498 = test: Tested in vitro for cytotoxicity in XF498 cell line of CNS Cancer; conditions: Homo sapiens, read-out: Log TGI (converted); procedure, shortened: as §3
A549 = test: Tested in vitro for cytotoxicity in A549/ATCC cell line of Non-Small Cell Lung Cancer; conditions: Homo sapiens, read-out: Log TGI (converted); procedure, shortened: as §1
DLD-1 = test: Tested in vitro for cytotoxicity in DLD-1 cell line of Colon Cancer; conditions: Homo sapiens, read-out: Log TGI (converted); procedure, shortened: as §1
MOLT-4 = test: Tested in vitro for cytotoxicity in MOLT-4 cell line of Leukemia; conditions: Homo sapiens, read-out: Log TGI (converted); procedure, shortened: as §1
DMS-114 = test: Tested in vitro for cytotoxicity in DMS114 cell lines; conditions: Homo sapiens; procedure, shortened: as §1
SF-268 = test: Tested in vitro for cytotoxicity in SF-268 cell line of CNS cancer; conditions: Homo sapiens, read-out: Log TGI (converted); procedure, shortened: as §1
CAKI-1 [2] = test: Tested in vitro for cytotoxicity in CAKI-1 cell line of Renal cancer; conditions: Homo sapiens, read-out: Log TGI (converted); procedure, shortened: as §1
IGROV-1 = test: Tested in vitro for cytotoxicity in IGROV1 cell lines; conditions: Homo sapiens; procedure, shortened: as §1
NCI-H23 = test: Tested in vitro for cytotoxicity in NCI-H23 cell line of Non-Small Cell Lung Cancer; conditions: Homo sapiens, read-out: Log TGI (converted); procedure, shortened: as §1
M19-MEL = test: Tested in vitro for cytotoxicity in M19-MEL cell line of Melanoma; conditions: Homo sapiens, read-out: Log TGI (converted); procedure, shortened: as §1
U-251 = test: Tested in vitro for cytotoxicity in U251 cell line of CNS Cancer; conditions: Homo sapiens, read-out: Log TGI (converted); procedure, shortened: as §2
HOP-18 = test: Tested in vitro for cytotoxicity in HOP-18 cell line of Non-Small Cell Lung Cancer; conditions: Homo sapiens, read-out: Log TGI (converted); procedure, shortened: as §1
CCRF-CEM = test: Tested in vitro for cytotoxicity in CCRF-CEM cell lines; conditions: Homo sapiens; procedure, shortened: as §1
NCI-H460 = test: Tested in vitro for cytotoxicity in NCI-H460 cell line of Non-Small Cell Lung Cancer; conditions: Homo sapiens, read-out: Log TGI (converted); procedure, shortened: as §1
Malme-3M = test: Tested in vitro for cytotoxicity in MALME-3M cell line of Melanoma; conditions: Homo sapiens, read-out: Log TGI (converted); procedure, shortened: as §1
NCI-H522 = test: Tested in vitro for cytotoxicity in NCI-H522 cell line of Non-Small Cell Lung Cancer; conditions: Homo sapiens, read-out: Log TGI (converted); procedure, shortened: as §1
M14 = test: Tested in vitro for cytotoxicity in M14 cell line of Melanoma; conditions: Homo sapiens, read-out: Log TGI (converted); procedure, shortened: as §1
COLO 205 = test: Tested in vitro for cytotoxicity in COLO 205 cell line of Colon Cancer; conditions: Homo sapiens, read-out: Log TGI (converted); procedure, shortened: as §1
OVCAR-5 = test: Tested in vitro for cytotoxicity in OVCAR-5 cell line of Ovarian Cancer; conditions: Homo sapiens, read-out: Log TGI (converted); procedure, shortened: as §1
SNB-75 = test: Tested in vitro for cytotoxicity in SNB-75 cell line of CNS Cancer; conditions: Homo sapiens, read-out: Log TGI (converted); procedure, shortened: as §2
DMS-273 = test: Tested in vitro for cytotoxicity in DMS273 cell line of Small Cell Lung Cancer; conditions: Homo sapiens, read-out: Log TGI (converted); procedure, shortened: as §1
KM12 = test: Tested in vitro for cytotoxicity in KM12 cell line of Colon Cancer; conditions: Homo sapiens, read-out: Log TGI (converted); procedure, shortened: as §1

## COc1ccc2[nH]c3c(C)c4cc[n+](C)cc4c(C)c3c2c1
RPMI-8226
  TGI: > 100 µM
HT-29
  TGI: > 100 µM
SK-OV-3
  TGI: > 100 µM
TK-10
  TGI: > 100 µM
EKVX
  TGI: 25.1 µM
LOX IMVI
  TGI: > 100 µM
CAKI-1 [1]
  GI50: 48.2 µM
HCC 2998
  TGI: 63.1 µM
HL-60
  TGI: > 100 µM
XF498
  TGI: 10 µM
A549
  TGI: > 100 µM
DLD-1
  TGI: > 100 µM
MOLT-4
  TGI: > 100 µM
DMS-114
  GI50: 811 nM
SF-268
  TGI: 5.01 µM
CAKI-1 [2]
  TGI: > 100 µM
IGROV-1
  GI50: 3.62 µM
NCI-H23
  TGI: 10 µM
M19-MEL
  TGI: 25.1 µM
U-251
  TGI: 5.01 µM
HOP-18
  TGI: > 100 µM
CCRF-CEM
  GI50: 4.22 µM
NCI-H460
  TGI: 79.4 µM
Malme-3M
  TGI: 25.1 µM
NCI-H522
  TGI: 7.94 µM
M14
  TGI: > 100 µM
COLO 205
  TGI: 39.8 µM
OVCAR-5
  TGI: > 100 µM
SNB-75
  TGI: 3.16 µM
DMS-273
  TGI: 63.1 µM
KM12
  TGI: 25.1 µM
